Measured values from ChEMBL document CHEMBL2407061, “Medicinal chemistry of dihydropyran-based medium ring macrolides related to aspergillides: selective inhibition of PI3Kα” (J Med Chem, 2013).
One block for each compound: values may come before it. The source made the active and inactive calls. No cut-off for these calls is given here.

Experiments:
[1] = test system: HL-60; test: Antiproliferative activtiy against human HL60 cells assessed as growth inhibition after 48 hrs by MTT assay; format: functional, cell-based; conditions: HL-60, 48 h
Procedure, shortened: (§1)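 15000 cells per well in 200µl medium, exposed to a range of concentrations for 48 h (compounds in DMSO, diluted in complete medium). MTT (20µl of 2.5 mg/ml) added for 2 h at 37°C, formazan dissolved in DMSO, OD read at 570 nm. Viability = OD test/OD control ×100. IC50 taken from the concentration–survival curve after blank subtraction.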

[2] = test system: A-375; test: Antiproliferative activtiy against human A375 cells assessed as growth inhibition after 48 hrs by MTT assay; format: functional, cell-based; conditions: A-375, 48 h; procedure, shortened: as §1
[3] = test system: PC-3; test: Antiproliferative activtiy against human PC3 cells assessed as growth inhibition after 48 hrs by MTT assay; format: functional, cell-based; conditions: PC-3, 48 h; procedure, shortened: as §1
[4] = test system: HL-60; test: Induction of apoptosis in human HL60 cells assessed as early apoptotic cells at 5 uM after 6 hrs by Annexine V/propidium iodide staining-based FACS flow cytometry analysis (reference value: 4%); format: functional
[5] = test system: HL-60; test: Induction of apoptosis in human HL60 cells assessed as mitochondrial membrane potential loss at 10 uM after 6 hrs by RH 123 staining-based flow cytometer analysis (reference value: 6%); format: functional
Procedure, shortened: (§2)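 1×10^6 HL-60 cells in 12-well plates, exposed to 5, 10 or 20 µM for 6 h. Rhodamine 123 added 30 min before the end. Cells collected at 400 g, washed once in PBS, and fluorescence read in the FL-1 channel of a flow cytometer.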

[6] = test system: HL-60; test: Induction of apoptosis in human HL60 cells assessed as late apoptotic cells at 20 uM after 6 hrs by Annexine V/propidium iodide staining-based FACS flow cytometry analysis (reference value: 2%); format: functional
[7] = test system: HL-60; test: Cell cycle arrest in human HL60 cells assessed as accumulation at G0/G1 phase at 20 uM after 6 hrs using by propidium iodide staining by FACS analysis (reference value: 6%); format: functional
[8] = molecular target: Phosphatidylinositol 4,5-bisphosphate 3-kinase catalytic subunit alpha isoform (Homo sapiens) (UniProt P42336); test: Inhibition of PI3K p110 alpha in human HL60 cells assessed as PARP 1 clevage by Western blotting analysis; format: cell-based; conditions: HL-60
Phosphatidylinositol 4,5-bisphosphate 3-kinase catalytic subunit alpha isoform (Homo sapiens), sequence (P42336 whole entry, canonical isoform): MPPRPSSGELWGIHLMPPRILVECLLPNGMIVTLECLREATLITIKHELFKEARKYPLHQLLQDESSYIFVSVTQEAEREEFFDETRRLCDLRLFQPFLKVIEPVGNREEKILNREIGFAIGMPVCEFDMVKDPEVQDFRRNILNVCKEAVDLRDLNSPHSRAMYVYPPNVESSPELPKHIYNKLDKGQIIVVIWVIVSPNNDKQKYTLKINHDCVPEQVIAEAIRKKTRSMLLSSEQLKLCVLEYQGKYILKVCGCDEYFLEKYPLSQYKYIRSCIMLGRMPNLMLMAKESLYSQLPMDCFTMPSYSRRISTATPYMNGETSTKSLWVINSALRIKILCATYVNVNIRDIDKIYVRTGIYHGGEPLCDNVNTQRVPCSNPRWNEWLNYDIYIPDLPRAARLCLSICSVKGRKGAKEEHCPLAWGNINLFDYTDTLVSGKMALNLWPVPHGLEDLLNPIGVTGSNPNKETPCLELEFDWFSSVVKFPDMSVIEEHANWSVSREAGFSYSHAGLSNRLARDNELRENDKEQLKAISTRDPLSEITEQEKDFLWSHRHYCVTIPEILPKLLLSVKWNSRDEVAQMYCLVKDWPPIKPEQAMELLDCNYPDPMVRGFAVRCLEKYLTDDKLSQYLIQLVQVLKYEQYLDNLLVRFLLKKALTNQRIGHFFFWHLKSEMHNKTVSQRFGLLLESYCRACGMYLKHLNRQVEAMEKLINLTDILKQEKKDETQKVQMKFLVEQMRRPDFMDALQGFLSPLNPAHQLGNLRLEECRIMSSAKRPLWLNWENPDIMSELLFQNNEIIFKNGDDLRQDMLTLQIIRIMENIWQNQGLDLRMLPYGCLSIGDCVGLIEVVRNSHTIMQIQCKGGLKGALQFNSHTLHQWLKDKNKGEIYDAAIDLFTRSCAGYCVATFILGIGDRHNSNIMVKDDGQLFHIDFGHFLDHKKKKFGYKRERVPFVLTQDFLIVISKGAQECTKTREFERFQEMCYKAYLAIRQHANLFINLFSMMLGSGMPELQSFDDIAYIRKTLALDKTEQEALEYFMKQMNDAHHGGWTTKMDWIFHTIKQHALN
Procedure, shortened: (§3)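 Treated and untreated HL-60 cells spun at 400g at 4°C, washed in PBS and lysed in RIPA buffer for whole-cell lysate. 60 µg protein per lane run on SDS-PAGE and probed with primary antibodies. ECL chemiluminescence detection, with β-actin as the loading control.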

[9] = test system: HL-60; test: Cell cycle arrest in human HL60 cells assessed as accumulation at G0/G1 phase at 5 uM after 6 hrs using by propidium iodide staining by FACS analysis (reference value: 6%); format: functional
[10] = test system: HL-60; test: Induction of apoptosis in human HL60 cells assessed as early apoptotic cells at 10 uM after 6 hrs by Annexine V/propidium iodide staining-based FACS flow cytometry analysis (reference value: 4%); format: functional
[11] = test system: HL-60; test: Induction of apoptosis in human HL60 cells assessed as mitochondrial membrane potential loss at 20 uM after 6 hrs by RH 123 staining-based flow cytometer analysis (reference value: 6%); format: functional; procedure, shortened: as §2
[12] = test system: HL-60; test: Induction of apoptosis in human HL60 cells assessed as late apoptotic cells at 5 uM after 6 hrs by Annexine V/propidium iodide staining-based FACS flow cytometry analysis (reference value: 2%); format: functional
[13] = Cytotoxicity against human FR2 cells after 48 hrs by MTT assay; format: cell-based; conditions: FR2, 48 h; procedure, shortened: as §1
[14] = test system: HL-60; test: Induction of apoptosis in human HL60 cells assessed as change in nuclear morphology at 5 to 20 uM after 6 hrs by Hoechst 33258 staining-based inverted fluorescence analysis; format: functional, cell-based
Procedure, shortened: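 HL-60 cells exposed for 6 h. Spun at 400 g, washed twice in PBS, stained 30 min at room temperature under subdued light with Hoechst 33258 (10 µg/ml in citrate/phosphate buffer with 0.05% Tween 20). Mounted in PBS:glycerol 1:1 and viewed by UV-excitation fluorescence microscopy for nuclear changes and apoptotic bodies.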

[15] = test system: HL-60; test: Induction of apoptosis in human HL60 cells assessed as decrease in expression of cytochrome c in mitochondrial fraction after 6 hrs by Western blot analysis; format: functional, cell-based
Procedure, shortened: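 4×10^6 HL-60 cells treated for 6 h. Cytosolic fraction from a 2 min digitonin lysis then 12000g spin; mitochondrial fraction lysed in RIPA. Cytochrome c detected by western blot, with COX IV as the mitochondrial loading control and β-actin as the cytosolic loading control.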

[16] = test system: HL-60; test: Induction of apoptosis in human HL60 cells assessed as change in cell morphology after 6 hrs
[17] = molecular target: Phosphatidylinositol 4,5-bisphosphate 3-kinase catalytic subunit alpha isoform (Homo sapiens) (UniProt P42336); test: Inhibition of PI3K p110 alpha in human HL60 cells assessed as inhibition of GSK3 beta phosphorylation by Western blotting analysis; format: cell-based; conditions: HL-60; procedure, shortened: as §3
[18] = test system: HL-60; test: Induction of apoptosis in human HL60 cells assessed as late apoptotic cells at 10 uM after 6 hrs by Annexine V/propidium iodide staining-based FACS flow cytometry analysis (reference value: 2%); format: functional
[19] = test system: HL-60; test: Induction of apoptosis in human HL60 cells assessed as mitochondrial membrane potential loss after 6 hrs by RH 123 staining-based flow cytometer analysis; format: functional, cell-based; procedure, shortened: as §2
[20] = molecular target: Phosphatidylinositol 4,5-bisphosphate 3-kinase catalytic subunit alpha isoform (Homo sapiens) (UniProt P42336); test: Inhibition of PI3K p110 alpha in human HL60 cells assessed as inhibition of mTOR phosphorylation by Western blotting analysis; format: cell-based; conditions: HL-60; procedure, shortened: as §3
[21] = test system: HL-60; test: Induction of apoptosis in human HL60 cells assessed as blebbing and shrinkage of cells at 5 to 20 uM after 6 hrs by phase contrast microscopy
[22] = molecular target: Phosphatidylinositol 4,5-bisphosphate 3-kinase catalytic subunit alpha isoform (Homo sapiens) (UniProt P42336); test: Inhibition of PI3K p110 alpha in human HL60 cells assessed as effect on total AKT level by Western blotting analysis; format: cell-based; conditions: HL-60; procedure, shortened: as §3
[23] = molecular target: Phosphatidylinositol 4,5-bisphosphate 3-kinase catalytic subunit alpha isoform (Homo sapiens) (UniProt P42336); test: Inhibition of PI3K p110 alpha in human HL60 cells assessed as inhibition of AKT phosphorylation at T308 by Western blotting analysis; format: cell-based; conditions: HL-60; procedure, shortened: as §3
[24] = molecular target: Phosphatidylinositol 4,5-bisphosphate 3-kinase catalytic subunit alpha isoform (Homo sapiens) (UniProt P42336); test: Inhibition of PI3K p110 alpha in human HL60 cells assessed as inhibition of AKT phosphorylation at AKT S473 by Western blotting analysis; format: cell-based; conditions: HL-60; procedure, shortened: as §3
[25] = test system: HL-60; test: Induction of apoptosis in human HL60 cells assessed as early apoptotic cells at 20 uM after 6 hrs by Annexine V/propidium iodide staining-based FACS flow cytometry analysis (reference value: 4%); format: functional
[26] = molecular target: Phosphatidylinositol 4,5-bisphosphate 3-kinase catalytic subunit alpha isoform (Homo sapiens) (UniProt P42336); test: Inhibition of PI3K p110 alpha in human HL60 cells by Western blotting analysis; format: cell-based; conditions: HL-60; procedure, shortened: as §3
[27] = test system: HL-60; test: Induction of apoptosis in human HL60 cells assessed as mitochondrial membrane potential loss at 5 uM after 6 hrs by RH 123 staining-based flow cytometer analysis (reference value: 6%); format: functional; procedure, shortened: as §2
[28] = molecular target: Phosphatidylinositol 4,5-bisphosphate 3-kinase catalytic subunit alpha isoform (Homo sapiens) (UniProt P42336); test: Inhibition of PI3K p110 alpha in human HL60 cells assessed as caspase 3 clevage by Western blotting analysis; format: cell-based; conditions: HL-60; procedure, shortened: as §3
[29] = test system: HL-60; test: Cell cycle arrest in human HL60 cells assessed as accumulation at G0/G1 phase at 10 uM after 6 hrs using by propidium iodide staining by FACS analysis (reference value: 6%); format: functional
[30] = test system: HL-60; test: Inhibition of human ERK 1/2 expression in human HL60 cells by Western blotting analysis; format: functional, cell-based; procedure, shortened: as §3

Compound: C[C@H]1CCC/C=C/[C@H]2CC[C@H](O)[C@@H](CC(=O)O1)O2
IC50 [1]: 81.2 µM

Compound: COc1ccc(CO[C@H]2C=C[C@H]3C/C=C\C[C@H](c4ccc5ccccc5c4)OC(=O)C[C@@H]2O3)cc1
IC50 [2]: > 100 µM
IC50 [1]: 10.2 µM
IC50 [3]: 45.4 µM

Compound: O=C1C[C@@H]2O[C@@H](C=C[C@@H]2O)C/C=C\C[C@H](c2ccc3ccccc3c2)O1
IC50 [2]: 50 µM
IC50 [1]: 30.9 µM
IC50 [3]: 21.5 µM

Compound: CCO[C@H]1C=C[C@H]2C/C=C\C[C@H](c3ccc(OC)cc3)OC(=O)C[C@@H]1O2
IC50 [2]: 62.7 µM
IC50 [1]: 69.9 µM
IC50 [3]: 56 µM

Compound: CCO[C@H]1C=C[C@H]2C/C=C\CC[C@H](C)OC(=O)C[C@@H]1O2
IC50 [2]: 57 µM
IC50 [1]: 69.7 µM
IC50 [3]: 78 µM

Compound: O=C1C[C@@H]2O[C@@H](C=C[C@@H]2O)C/C=C\C[C@H](c2ccc(F)cc2)O1
IC50 [2]: 20.8 µM
IC50 [1]: 40.2 µM
IC50 [3]: 35.8 µM

Compound: C[C@H]1CCC/C=C/[C@H]2CC[C@H](O)[C@H](CC(=O)O1)O2
IC50 [1]: 32.8 µM

Continued, in another order:

IC50 [2]: 4.9 µM
IC50 [1]: 5.7 µM
IC50 [3]: 9.16 µM
Compound: CCO[C@H]1C=C[C@H]2C/C=C\C[C@H](c3ccc(Cl)cc3)OC(=O)C[C@@H]1O2

IC50 [2]: 4.76 µM
IC50 [1]: 8.83 µM
IC50 [3]: 2.23 µM
Compound: COc1ccc(CO[C@H]2C=C[C@H]3C/C=C\C[C@H](c4ccc(F)cc4)OC(=O)C[C@@H]2O3)cc1

IC50 [2]: 5.45 µM
IC50 [1]: 10 µM
IC50 [3]: 15.8 µM
Compound: CO[C@H]1C=C[C@H]2C/C=C\C[C@H](c3ccc(Br)cc3)OC(=O)C[C@@H]1O2

IC50 [2]: 9.64 µM
inhibition [8]: Dose-dependent effect
IC50 [1]: 1.1 µM
IC50 [3]: 7.36 µM
inhibition [17]: Active
inhibition [20]: Active
inhibition [22]: inactive
inhibition [23]: Active
inhibition [24]: Active
inhibition [26]: Active
inhibition [28]: Dose-dependent effect
Compound: CO[C@H]1C=C[C@H]2C/C=C\C[C@H](c3ccc(-c4ccccc4C(F)(F)F)cc3)OC(=O)C[C@@H]1O2
Activity [4]: 25%
Activity [5]: 36%
Activity [6]: 4%
Activity [7]: 37%
Activity [9]: 24%
Activity [10]: 32%
Activity [11]: 62%
Activity [12]: 3%
IC50 [13]: ≥ 100 µM
Activity [14]: Dose-dependent effect
Activity [15]: Active
Activity [16]: Dose-dependent effect
Activity [18]: 4%
Activity [19]: Dose-dependent effect
Activity [21]: Active
Activity [25]: 37%
Activity [27]: 21%
Activity [29]: 30%
inhibition [30]: inactive
